Assays:
[1] = oral administration; cited from earlier work
[2] = system: pooled HIMs (human intestinal microsomes); assay: Kinetics of OMT metabolism; type: in vitro ADME; conditions: pooled HIM, formation of MT, biphasic metabolism equation
[3] = system: other cDNA-expressed CYP enzymes (CYP1A1, CYP1A2, CYP1B1, CYP2A6, CYP2B6, CYP2C8, CYP2C19, CYP2D6, CYP2E1, CYP3A5); assay: Metabolism of OMT in recombinant human CYP enzymes: other isoforms; type: in vitro ADME; conditions: OMT 50 μM, 0.08 mg/mL enzyme, NADPH-regenerating system, 37°C, 1.5 hours
[4] = molecular target: cDNA-expressed human CYP3A4 (Homo sapiens, UniProt P08684); assay: Metabolism of OMT in recombinant human CYP enzymes: CYP3A4; type: in vitro ADME; conditions: OMT 50 μM, 0.08 mg/mL enzyme, NADPH-regenerating system, 37°C, 1.5 hours
Sequence of cDNA-expressed human CYP3A4 (P08684 whole entry): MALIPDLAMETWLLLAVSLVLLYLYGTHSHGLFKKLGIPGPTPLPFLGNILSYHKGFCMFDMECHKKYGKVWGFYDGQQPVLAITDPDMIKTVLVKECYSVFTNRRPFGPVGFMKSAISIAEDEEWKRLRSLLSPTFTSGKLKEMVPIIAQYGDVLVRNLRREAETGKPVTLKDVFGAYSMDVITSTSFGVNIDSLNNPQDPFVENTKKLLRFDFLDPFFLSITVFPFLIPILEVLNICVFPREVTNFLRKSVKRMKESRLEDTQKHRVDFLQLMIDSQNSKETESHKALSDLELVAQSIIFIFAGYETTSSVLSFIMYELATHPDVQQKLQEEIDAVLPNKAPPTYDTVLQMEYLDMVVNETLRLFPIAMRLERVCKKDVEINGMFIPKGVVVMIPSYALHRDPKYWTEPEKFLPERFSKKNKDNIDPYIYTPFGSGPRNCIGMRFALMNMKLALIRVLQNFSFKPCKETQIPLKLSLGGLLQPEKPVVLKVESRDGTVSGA

[5] = system: pooled HLMs (human liver microsomes); assay: Kinetics of OMT metabolism; type: in vitro ADME; conditions: pooled HLM, formation of MT, biphasic metabolism equation
HLMs [6] = assay: Identification of OMT metabolite in HLMs; type: in vitro ADME, human; conditions: HLMs and NADPH, 37°C, 1.5 hours; metabolite identified as MT
How it was run: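 Test compound at 50, 100 or 200 μM with pooled human liver microsomes (0.1 mg/mL) in 50 mM KPI pH 7.4 and a glucose-6-phosphate/MgCl2/G6P dehydrogenase system, started with NADP. Controls lacked NADP. Run at 37°C for 1.5 h with shaking, then CH2Cl2 extraction. UPLC and Q-TOF MS (positive ESI); metabolite assigned by chromatographic behaviour and MS fragmentation. Triplicate.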

HLMs [7] = assay: Effects of different oxygen contents on the metabolism of OMT in HLMs; type: in vitro ADME, human; conditions: OMT 50 μM, enzyme inactivated in boiled water for 2 h, ventilation for 30 s

SMILES: O=C1CCC[C@@H]2[C@H]3CCC[N+]4([O-])CCC[C@@H](CN12)[C@@H]34 (stereo partly shown) [OMT, Oxymatrine]
- oral absolute bioavailability [1]: 6.79%
- Vmax [2]: 0.46 ± 0.05 nmol/min/mg
- formation of MT by other cDNA-expressed CYP enzymes [3]: only a small amount of MT could be detected
- formation of MT by CYP3A4 [4]: contributed greatly to the formation of MT
- Vmax [5]: 1.49 ± 0.24 nmol/min/mg
- metabolites found in HLMs (HLMs [6]): only one metabolite was found in HLMs
- metabolites in the inactivated enzyme test (HLMs [7]): no metabolites were observed

Reference: publication PMC4636097 (Drug Design, Development and Therapy, 2015)
